High-throughput results from PubChem.
Rows were chosen to be rich in hits. Some 3.7% of all compounds tested hit in one or more screens of this group.
Cl transport mod – modulates chloride dependent transport by human KCC2. B-score of Tl+ flux slope (higher = more flux/activation; lower = inhibition) at 10 µM. 190,000 tested, 2.2% active. AID 1456. KCC2 cells, thallium flux FluoZin-2 fluorescence;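 active = thallium flux slope and its plate-corrected score both differing from the plate sample mean at a set confidence after two filtering rounds, in either direction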;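 note: slope of fluorescence scaled to starting intensity during 10 to 20 s after thallium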
MDM2 E3 inh – blocks human Mdm2 ubiquitin ligase activity; Q00987; cell-based MDM2 ubiquitination luciferase reporter, 2 h; 0 = plate control, 100 = twice control, blank-subtracted; signal enhancement, % at 5 µM; 210,000 tested, 0.11% active;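 active = signal enhancement of 30% or more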;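 note: luminescence tracks abundance of the self-degrading MDM2-luciferase fusion protein; higher signal means inhibition of MDM2 E3 ligase activity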
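Material: Stable MDM2–luciferase fusion reporter cells | Amount: 2000 cells seeded into each well | Dosing: One concentration, 5 µM, with 0.2% DMSO | Incubation: 4 h cell settling then 2 h compound exposure, 37 °C | Measured by: Luciferase luminescence | Read-out basis: % enhancement relative to plate controls after blank subtraction | Benchmarks: Control and blank well means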
PKD1 kinase inh – inhibitors of human PKD1 kinase | Q15139 | PKD1 kinase fluorescence polarization assay | inhibition, % (concentration not given with the values) | 200,000 tested, 0.056% active | AID 797; in the data active = inhibition above about 50%
m-calpain inh – inhibitors of pig calpain II. purified calpain II, fluorogenic peptide substrate, 30 min. inhibition, % at 16 µM. 220,000 tested, 0.37% active. AID 1236;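 active = inhibition above about 50%, limit read from the data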
Arbovirus inh – blocks arbovirus infection; inhibition, % at 10 µM; 200,000 tested, 0.37% active; arbovirus infection cell-based antiviral screen; in the data active = inhibition above about 30%
ROMK mod – modulators of human ROMK potassium channel; P48048; Tet-inducible ROMK, thallium flux fluorescence; actives lie on both sides; B-score at 10 µM; 130,000 tested, 2% active; AID 1918;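 active = signal ratio slope over the read window, or its plate-corrected B-score, at least 3 SD from the plate mean, either direction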;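 note: B-score of the F/F0 ratio slope over 7 to 12 s after thallium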
Target sequence (P48048 whole entry, looked up): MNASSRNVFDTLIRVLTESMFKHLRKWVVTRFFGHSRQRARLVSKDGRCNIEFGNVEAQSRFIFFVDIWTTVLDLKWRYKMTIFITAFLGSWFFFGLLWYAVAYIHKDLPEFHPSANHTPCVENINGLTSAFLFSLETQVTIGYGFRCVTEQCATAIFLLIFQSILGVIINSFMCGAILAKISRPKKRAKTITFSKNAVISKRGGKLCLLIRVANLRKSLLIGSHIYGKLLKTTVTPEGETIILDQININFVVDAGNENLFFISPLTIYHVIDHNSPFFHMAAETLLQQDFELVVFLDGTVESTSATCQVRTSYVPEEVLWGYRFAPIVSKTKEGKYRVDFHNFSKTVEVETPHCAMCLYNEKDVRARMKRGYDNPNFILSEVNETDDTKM
ROMK retest – human ROMK channel modulation, retest confirmation. shares compounds with ROMK mod. ROMK thallium flux, fluorescence ratio; stronger effect = lower value. normalized thallium flux (F/F0 slope) at 10 µM. 3,000 tested, 54% active;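 active = Flux at 10 µM at least 3 SD below or above vehicle control mean in one or both replicates; inconclusive = no clear call, values can overlap the other calls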
Starred values were filed as active, the others as inactive; i = inactive; ? = inconclusive; · = not tested or not shown.

SMILES	Cl transport mod	MDM2 E3 inh	PKD1 kinase inh	m-calpain inh	Arbovirus inh	ROMK mod	ROMK retest
CC(=C1C(=O)c2ccccc2C1=O)N1CCC(C(N)=O)(N2CCCCC2)CC1	-0.011	-8	0	5	2	·	·
N=c1sccn1CC(=O)N1N=C(c2ccc(Cl)cc2)CC1c1ccco1 (stereo unspecified)	-0.45	-21	0	5	-7	-3.2*	0.064*
N=c1n(CCN2CCCCC2)c2ccccc2n1CC(O)c1ccc(Cl)c(Cl)c1 (stereo unspecified)	-0.15	-1	1	27	-38	-4.5*	0.046*
Cc1[nH]nc(SCC(=O)NCc2ccccc2)c1[N+](=O)[O-]	-1.5	11	-3	11	3	-2.3*	0.074
O=C(NNC1=C(C(=O)C(F)(F)F)CCC1)c1cccc(Cl)c1	·	-11	-7	-5	-39	5.8*	0.089
Cc1ccc(CNC(=O)Cc2ccc(-n3c(=O)[nH]c4ccsc4c3=O)cc2)cc1	-0.2	3	8	36	-6	2.1	0.095
O=S(=O)(/N=C(/Nc1ccc(F)c(F)c1F)c1ccccc1)c1ccccc1	-0.072	10	2	11	3	·	·
COc1ccc(OC)c(C2=NOC(C(=O)NCc3ccco3)C2)c1 (stereo unspecified)	0.055	-12	-8	-20	-23	3.5*	0.079
CCCCCCCCCn1c2c(c(=N)c3c1CCC3)CCCC2	-0.018	-39	0	58*	-29	-3.4*	0.038*
O=C1c2ccccc2C(Nc2ccc3c(c2)OCCO3)N1Cc1ccccc1 (stereo unspecified)	-2.4	-11	4	19	8	·	0.078
CCCCCCCCC[n+]1cccc2c3ccccc3ccc21	·	-66	0	-21	-36	-5.7*	0.042*
CC(C)(C)c1cc(C(=O)NNC(=O)Nc2ccccc2)n(Cc2ccccc2)n1	0.4	-15	·	16	·	·	·
CCCC(=O)N1CCN(c2ccc(NC(=O)c3cccs3)cc2)CC1	-0.048	-8	2	-17	-13	2.7*	0.086
COc1ccc(S(=O)(=O)N2CCNC(=O)C2)cc1Br	0.9	-5	3	-3	-3	0.1	·
Cc1ccc(NCc2nnc(SCC(N)=O)o2)c(C)c1	-1.1	-5	5	-29	-4	·	·
COc1ccc(-c2ncncc2-c2csc(C)n2)c(O)c1OC	-0.26	-17	-7	-8	9	1.4	·
O=c1c(Cl)c(Cl)cnn1Cc1ccc(F)cc1	-3.2	-93	3	26	-36	-2.2	·
S=C(Nc1ccccc1)Nc1ccc(Cl)cc1Cl	2.4	-12	-10	-9	7	·	·
CC1(NC(=S)Nc2ccccc2)CCS(=O)(=O)C1 (stereo unspecified)	-0.11	-7	·	-10	·	·	·
COc1ccc(-n2cccc2/C=C/[N+](=O)[O-])cc1	-0.79	0	0	-49	-33	-5.5*	0.041*
C/C(O)=C\c1nc2ccccc2oc1=O	0.94	-8	-8	2	-10	·	0.074
COC(=O)c1ccccc1OCCCN(C)C	0.87	-15	1	15	-5	·	·
COc1ccc2nc(NC(=O)CC3Oc4ccccc4NC3=O)sc2c1 (stereo unspecified)	-0.36	2	·	-4	·	-0.061	·
COc1ccccc1C1NC=C([N+](=O)[O-])C=C1[N+](=O)[O-] (stereo unspecified)	-3.5	7	-5	13	-3	·	0.051*
CCCC(=Nc1ccc(N)cc1)C1=C(O)C(C(=O)OC)C(C)(C)CC1=O (stereo unspecified)	·	-9	-5	7	-14	·	·
CC(NC(=O)/C=C/c1cnc2ccccc2n1)C12CC3CC(CC(C3)C1)C2 (stereo unspecified)	-0.99	·	4	-28	-17	-0.93	·
CC(C)c1ccc(N)c(S(=O)(=O)O)c1	0.69	-16	·	13	·	-0.61	·
CCOC(=O)C(=NCC1CCCO1)NNc1ccccc1Cl (stereo unspecified)	-0.34	·	·	0	·	·	·
Cc1ccc([N+](=O)[O-])c(OCCN2CCC(Cc3ccccc3)CC2)c1	-2.3	-8	-5	-1	-27	-0.26	·
